ChEMBL document CHEMBL1156256, “Poly(ethylene glycol) (PEG-400) as an alternative reaction solvent for the synthesis of some new 1-(4-(4'-chlorophenyl)-2-thiazolyl)-3-aryl-5-(2-butyl-4-chloro-1H-imidazol-5yl)-2-pyrazolines and their in vitro antimicrobial evaluation” (2010)
Values after ≈ are worked out from the molar mass of the structure shown.

Columns and labels:
Bacillus subtilis = test: Antibacterial activity against Bacillus subtilis MTCC 441 after 24 hrs by agar diffusion method; type: functional; conditions: for MIC: Bacillus subtilis, MTCC 441, 24 h
Outline: (§1)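 Agar well diffusion following NCCLS. Bacteria kept on nutrient agar slants at 37 ± 0.5 °C for 24 h. Nutrient agar plates seeded with 0.1 mL of culture suspension in 0.85% sterile saline (10⁵ CFU/mL). Plates incubated at 37 ± 0.5 °C for 24 h. Zone of inhibition recorded in mm, and MIC noted. 1% DMSO used as control.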

Candida albicans = test: Antifungal activity against Candida albicans MTCC 183 after 24 to 48 hrs by agar diffusion method; type: functional
Outline: (§2)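 Fungi grown on potato dextrose agar slants at 27 ± 0.2 °C for 24–48 h until sporulation. Spores suspended in sterile water with 1% Tween-80 and counted by haemocytometer (10⁶ CFU/mL). 0.1 mL spread on 2% agar PDA plates and held at 27 °C for 12 h. Wells then received 0.1 mL of compound at graded concentrations for MIC. Plates refrigerated 20 min for diffusion, then incubated at 27 ± 0.2 °C for […]. Zone read in mm. 1% DMSO used as control.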

Trichoderma viride = test: Antifungal activity against Trichoderma viride MTCC 167 after 24 to 48 hrs by agar diffusion method; type: functional; outline: as §2
Salmonella enterica = test: Antibacterial activity against Salmonella typhi MTCC 98 after 24 hrs by agar diffusion method; type: functional, Salmonella enterica subsp. enterica serovar Typhi; conditions: for MIC: Salmonella enterica, MTCC 98, 24 h
Outline: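 NCCLS agar diffusion. Strain kept on nutrient agar slant at 37 ± 0.5 °C for 24 h. Nutrient agar plates seeded with 0.1 mL of a 10⁵ CFU/mL suspension in sterile 0.85% saline. Plates incubated at 37 ± 0.5 °C for 24 h. Read-out: zone of inhibition (mm) and MIC.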

Staphylococcus aureus = test: Antibacterial activity against Staphylococcus aureus MTCC 96 after 24 hrs by agar diffusion method; type: functional; conditions: for MIC: Staphylococcus aureus, MTCC 96, 24 h; outline: as §1
Escherichia coli = test: Antibacterial activity against Escherichia coli MTCC 2939 after 24 hrs by agar diffusion method; type: functional; conditions: for MIC: Escherichia coli, MTCC 2939, 24 h; outline: as §1
Penicillium chrysogenum = test: Antifungal activity against Penicillium chrysogenum MTCC 160 after 24 to 48 hrs by agar diffusion method; type: functional; outline: as §2
Aspergillus niger = test: Antifungal activity against Aspergillus niger MTCC 281 after 24 to 48 hrs by agar diffusion method; type: functional; outline: as §2
Fusarium verticillioides = test: Antifungal activity against Fusarium moniliforme MTCC 156 after 24 to 48 hrs by agar diffusion method; type: functional; outline: as §2
[1] = Penicillium chrysogenum, MTCC 160
[2] = Fusarium verticillioides, MTCC 156

Row | Compound | inhibition zone (IZ) (Bacillus subtilis) [mm] | MIC (Bacillus subtilis) [µg/mL] | inhibition zone (IZ) (Candida albicans) [mm] | MIC (Candida albicans; Candida albicans, MTCC 183) [µg/mL] | inhibition zone (IZ) (Trichoderma viride) [mm] | MIC (Trichoderma viride; Trichoderma viride, MTCC 167) [µg/mL] | inhibition zone (IZ) (Salmonella enterica) [mm] | MIC (Salmonella enterica) [µg/mL] | inhibition zone (IZ) (Staphylococcus aureus) [mm] | MIC (Staphylococcus aureus) [µg/mL] | inhibition zone (IZ) (Escherichia coli) [mm] | MIC (Escherichia coli) [µg/mL] | inhibition zone (IZ) (Penicillium chrysogenum) [mm] | MIC (Penicillium chrysogenum; [1]) [µg/mL] | inhibition zone (IZ) (Aspergillus niger) [mm] | MIC (Aspergillus niger; Aspergillus niger, MTCC 281) [µg/mL] | inhibition zone (IZ) (Fusarium verticillioides) [mm] | MIC (Fusarium verticillioides; [2]) [µg/mL] | further results
1 | CCCCc1nc(Cl)c(C2CC(c3ccc(Cl)cc3)=NN2c2nc(-c3ccc(Cl)cc3)cs2)[nH]1 (centres undefined) | 14 | 50 (≈ 94.2 µM) | 14 | 25 (≈ 47.1 µM) | 11 | 50 (≈ 94.2 µM) | 10 | 50 (≈ 94.2 µM) | 12 | 50 (≈ 94.2 µM) | 16 | 25 (≈ 47.1 µM) | 10 | 50 (≈ 94.2 µM) | 12 | 50 (≈ 94.2 µM) | 11 | 50 (≈ 94.2 µM) | –
2 | CN(C)[C@@H]1C(O)=C(C(N)=O)C(=O)[C@@]2(O)C(O)=C3C(=O)c4c(O)cccc4[C@@](C)(O)[C@H]3C[C@@H]12 [TETRACYCLINE] | 32 | 25 (≈ 56.3 µM) | – | – | – | – | 28 | 25 (≈ 56.3 µM) | 30 | 25 (≈ 56.3 µM) | 30 | 25 (≈ 56.3 µM) | – | – | – | – | – | – | –
3 | CCCCc1nc(Cl)c(C2CC(c3cc(Cl)c(C)c(I)c3O)=NN2c2nc(-c3ccc(Cl)cc3)cs2)[nH]1 (centres undefined) | 19 | 25 (≈ 36.4 µM) | 13 | 25 (≈ 36.4 µM) | 12 | 25 (≈ 36.4 µM) | 16 | 25 (≈ 36.4 µM) | 14 | 50 (≈ 72.8 µM) | 18 | 25 (≈ 36.4 µM) | 15 | 25 (≈ 36.4 µM) | 14 | 25 (≈ 36.4 µM) | 14 | 25 (≈ 36.4 µM) | –
4 | CCCCc1nc(Cl)c(C2CC(c3cc(Cl)ccc3O)=NN2c2nc(-c3ccc(Cl)cc3)cs2)[nH]1 (centres undefined) | 18 | 25 (≈ 45.7 µM) | 16 | 25 (≈ 45.7 µM) | 15 | 25 (≈ 45.7 µM) | 12 | 50 (≈ 91.4 µM) | 16 | 25 (≈ 45.7 µM) | 18 | 25 (≈ 45.7 µM) | 12 | 25 (≈ 45.7 µM) | 16 | 25 (≈ 45.7 µM) | 15 | 25 (≈ 45.7 µM) | –
5 | CCCCc1nc(Cl)c(C2CC(c3ccc(N)cc3)=NN2c2nc(-c3ccc(Cl)cc3)cs2)[nH]1 (centres undefined) | 8 | 50 (≈ 97.8 µM) | – | > 100 | 12 | 50 (≈ 97.8 µM) | – | > 100 | 10 | 50 (≈ 97.8 µM) | 12 | 50 (≈ 97.8 µM) | 10 | 50 (≈ 97.8 µM) | 14 | 25 (≈ 48.9 µM) | – | > 100 | –
6 | CCCCc1nc(Cl)c(C2CC(c3cc(C)cc(Br)c3O)=NN2c2nc(-c3ccc(Cl)cc3)cs2)[nH]1 (centres undefined) | 14 | 50 (≈ 82.6 µM) | 12 | 25 (≈ 41.3 µM) | 14 | 25 (≈ 41.3 µM) | 12 | 50 (≈ 82.6 µM) | 12 | 50 (≈ 82.6 µM) | 16 | 25 (≈ 41.3 µM) | 13 | 50 (≈ 82.6 µM) | 10 | 50 (≈ 82.6 µM) | 9 | 50 (≈ 82.6 µM) | –
7 | NYSTATIN | – | – | 18 | – | 18 | – | – | – | – | – | – | – | 16 | – | 18 | – | 16 | – | MIC (Candida albicans): 25 µg/mL; MIC (Trichoderma viride): 25 µg/mL; MIC (Penicillium chrysogenum): 25 µg/mL; MIC (Aspergillus niger): 25 µg/mL; MIC (Fusarium verticillioides): 25 µg/mL
8 | CCCCc1nc(Cl)c(C2CC(c3cc(Cl)cc(Br)c3O)=NN2c2nc(-c3ccc(Cl)cc3)cs2)[nH]1 (centres undefined) | 15 | 25 (≈ 39.9 µM) | 16 | 25 (≈ 39.9 µM) | 15 | 25 (≈ 39.9 µM) | 18 | 25 (≈ 39.9 µM) | 16 | 25 (≈ 39.9 µM) | 21 | 25 (≈ 39.9 µM) | 16 | 25 (≈ 39.9 µM) | 18 | 25 (≈ 39.9 µM) | 10 | 50 (≈ 79.9 µM) | –
9 | CCCCc1nc(Cl)c(C2CC(c3cc(Cl)cc(I)c3O)=NN2c2nc(-c3ccc(Cl)cc3)cs2)[nH]1 (centres undefined) | 21 | 25 (≈ 37.2 µM) | 15 | 25 (≈ 37.2 µM) | 16 | 25 (≈ 37.2 µM) | 16 | 25 (≈ 37.2 µM) | 18 | 25 (≈ 37.2 µM) | 20 | 25 (≈ 37.2 µM) | 14 | 25 (≈ 37.2 µM) | 15 | 25 (≈ 37.2 µM) | 12 | 25 (≈ 37.2 µM) | –
10 | CCCCc1nc(Cl)c(C2CC(c3cc(C)cc(I)c3O)=NN2c2nc(-c3ccc(Cl)cc3)cs2)[nH]1 (centres undefined) | 12 | 50 (≈ 76.6 µM) | 11 | 50 (≈ 76.6 µM) | 14 | 25 (≈ 38.3 µM) | 15 | 25 (≈ 38.3 µM) | 15 | 25 (≈ 38.3 µM) | 14 | 50 (≈ 76.6 µM) | 12 | 25 (≈ 38.3 µM) | 14 | 25 (≈ 38.3 µM) | 10 | 50 (≈ 76.6 µM) | –
11 | CCCCc1nc(Cl)c(C2CC(c3cc(C)ccc3O)=NN2c2nc(-c3ccc(Cl)cc3)cs2)[nH]1 (centres undefined) | 12 | 50 (≈ 95 µM) | 10 | 50 (≈ 95 µM) | 8 | 50 (≈ 95 µM) | – | > 100 | – | > 100 | 11 | 50 (≈ 95 µM) | – | > 100 | 12 | 50 (≈ 95 µM) | 11 | 50 (≈ 95 µM) | –
